{"source": "ChEMBL document CHEMBL3621194", "about": "“Synthesis of Triazole-Linked Analogues of c-di-GMP and Their Interactions with Diguanylate Cyclase” (J Med Chem, 2015)", "key": {"Pseudomonas aeruginosa [1]": {"test_system": "Pseudomonas aeruginosa", "assay": "Inhibition of biofilm formation of Pseudomonas aeruginosa PAO1 at 7.81 to 500 uM incubated for 16 hrs by crystal violet staining method", "assay_type": "functional, organism-based", "procedure,_shortened": "(§1)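 P. aeruginosa PAO1 or E. coli MG1655 grown 14 h at 37°C in M9 with 0.4% glucose (E. coli medium also with 2.5% LB). Cultures diluted in fresh medium, compound in DMSO or DMSO alone added, then incubated 16 h at 30°C. Planktonic A600 read; wells washed with PBS, air-dried, stained with 1% crystal violet, solubilised in ethanol, A595 read.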"}, "Pseudomonas aeruginosa [2]": {"test_system": "Pseudomonas aeruginosa", "assay": "Inhibition of Pseudomonas aeruginosa YfiN containing HAMP-GGDEF domain assessed as residual enzyme activity up to 250 uM"}, "[3]": {"assay": "Inhibition of Caulobacter crescentus PleD using 100 uM GTP substrate", "set-up": "species or system Caulobacter vibrioides", "procedure,_shortened": "(§2)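 DGC activity of PleD measured by circular dichroism with 100 µM GTP substrate; where compound CD spectra interfered, nucleotide content analysed by reverse-phase HPLC. Initial velocity used for IC50; residual activity versus inhibitor concentration fitted to log-dose vs response curve, mean and SD of three independent experiments.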"}, "Pseudomonas aeruginosa [4]": {"test_system": "Pseudomonas aeruginosa", "assay": "Effect on cdrA expression in Pseudomonas aeruginosa PAO1 at 200 uM by real time RT-PCR method", "assay_type": "functional, organism-based", "procedure,_shortened": "(§3)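 P. aeruginosa PAO1 grown at 37°C in M9 minimal medium with 0.4% glucose, plus DMSO or 200 µM compound in DMSO, to A600 2.0. Total RNA extracted, DNase-treated, reverse transcribed; qPCR with 5 ng cDNA per reaction and 300 nM primers, fluorescence read in the 60°C step. Normalized to 16S rRNA; relative fold change by 2∆∆Ct method.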"}, "Pseudomonas aeruginosa [5]": {"test_system": "Pseudomonas aeruginosa", "assay": "Inhibition of Pseudomonas aeruginosa RocR assessed as residual enzyme activity at 100 uM using 30 uM c-di-GMP substrate", "procedure,_shortened": "(§4)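 RocR PDE activity measured with 30 µM c-di-GMP substrate, with or without inhibitors. For IC50, initial velocity used and residual activity fitted to log-dose vs response curve; points are mean and SD of three independent experiments. Single-point screens used 100 µM compound.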"}, "[6]": {"assay": "Inhibition of Pseudomonas aeruginosa RocR assessed as residual enzyme activity using 30 uM c-di-GMP substrate", "procedure,_shortened": "as §4"}, "Pseudomonas aeruginosa [7]": {"test_system": "Pseudomonas aeruginosa", "assay": "Effect on pctC expression in Pseudomonas aeruginosa PAO1 at 200 uM by real time RT-PCR method", "assay_type": "functional, organism-based", "procedure,_shortened": "as §3"}, "Escherichia coli": {"test_system": "Escherichia coli", "assay": "Inhibition of biofilm formation of Escherichia coli MG1655 7.81 to 500 uM incubated for 16 hrs by crystal violet staining method", "assay_type": "functional, organism-based", "procedure,_shortened": "as §1"}, "Pseudomonas aeruginosa [8]": {"test_system": "Pseudomonas aeruginosa", "assay": "Inhibition of Pseudomonas aeruginosa WspR assessed as residual enzyme activity at 100 uM", "procedure,_shortened": "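WspR DGC activity measured by circular dichroism under the same conditions as for PleD, with 100 µM compound; read-out as residual activity.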"}, "Caulobacter vibrioides": {"test_system": "Caulobacter vibrioides", "assay": "Inhibition of Caulobacter crescentus PleD assessed as residual enzyme activity at 100 uM using 100 uM GTP substrate", "procedure,_shortened": "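PleD residual DGC activity at 100 µM compound with 100 µM GTP substrate, measured by circular dichroism, or by reverse-phase HPLC of nucleotide content when compound CD spectra interfered.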"}, "[9]": {"assay": "Inhibition of Caulobacter crescentus PleD", "set-up": "species or system Caulobacter vibrioides", "procedure,_shortened": "as §2"}}, "note": "Activity calls are given as the source filed them. The rule behind the calls is not given here."}
{"molecule": "Nc1nc2c(ncn2CCCn2cc(Cn3cnc4c(=O)[nH]c(N)nc43)nn2)c(=O)[nH]1", "values": [{"measurement": "inhibition", "setting": "Pseudomonas aeruginosa [1]", "value": "inactive"}, {"measurement": "inhibition", "setting": "Pseudomonas aeruginosa [2]", "value": "inactive"}, {"measurement": "IC50", "setting": "[3]", "value": 17.5, "unit": "µM"}, {"measurement": "Activity", "setting": "Pseudomonas aeruginosa [4]", "value": "inactive"}, {"measurement": "Activity", "setting": "Pseudomonas aeruginosa [5]", "value": 41, "unit": "%"}, {"measurement": "IC50", "setting": "[6]", "value": 66.3, "unit": "µM"}, {"measurement": "Activity", "setting": "Pseudomonas aeruginosa [7]", "value": "inactive"}, {"measurement": "inhibition", "setting": "Escherichia coli", "value": "inactive"}, {"measurement": "Activity", "setting": "Pseudomonas aeruginosa [8]", "value": 20, "unit": "%"}, {"measurement": "Activity", "setting": "Caulobacter vibrioides", "value": 12.5, "unit": "%"}]}
{"molecule": "Nc1nc2c(ncn2[C@@H]2O[C@@H]3COP(=O)(O)O[C@H]4[C@@H](O)[C@H](n5cnc6c(=O)[nH]c(N)nc65)O[C@@H]4COP(=O)(O)O[C@H]3[C@H]2O)c(=O)[nH]1", "values": [{"measurement": "IC50", "setting": "[9]", "value": 5, "unit": "µM"}]}
{"molecule": "Nc1nc(NCc2ccccc2)c2ncn(CCCn3cc(Cn4cnc5c(NCc6ccccc6)nc(N)nc54)nn3)c2n1", "values": [{"measurement": "Activity", "setting": "Pseudomonas aeruginosa [5]", "value": 75, "unit": "%"}, {"measurement": "Activity", "setting": "Caulobacter vibrioides", "value": 109, "unit": "%"}]}
{"molecule": "Clc1ncnc2c1ncn2CCCn1cc(Cn2cnc3c(Cl)ncnc32)nn1", "values": [{"measurement": "Activity", "setting": "Pseudomonas aeruginosa [5]", "value": 93, "unit": "%"}, {"measurement": "Activity", "setting": "Caulobacter vibrioides", "value": 97, "unit": "%"}]}
{"molecule": "CNc1nc(N)nc2c1ncn2CCCn1cc(Cn2cnc3c(NC)nc(N)nc32)nn1", "values": [{"measurement": "Activity", "setting": "Pseudomonas aeruginosa [5]", "value": 70, "unit": "%"}, {"measurement": "Activity", "setting": "Caulobacter vibrioides", "value": 96, "unit": "%"}]}
{"molecule": "Nc1ncnc2c1ncn2CCCn1cc(Cn2cnc3c(N)ncnc32)nn1", "values": [{"measurement": "Activity", "setting": "Pseudomonas aeruginosa [5]", "value": 64, "unit": "%"}, {"measurement": "Activity", "setting": "Caulobacter vibrioides", "value": 106, "unit": "%"}]}
{"molecule": "Nc1nc2c(ncn2CCCn2cc(COC[C@H]3O[C@@H](n4cnc5c(=O)[nH]c(N)nc54)[C@H](O)[C@@H]3O)nn2)c(=O)[nH]1", "values": [{"measurement": "Activity", "setting": "Pseudomonas aeruginosa [5]", "value": 163, "unit": "%"}, {"measurement": "Activity", "setting": "Caulobacter vibrioides", "value": 82, "unit": "%"}]}
{"molecule": "Nc1nc(Cl)c2ncn(CCn3cc(Cn4cnc5c(Cl)nc(N)nc54)nn3)c2n1", "values": [{"measurement": "Activity", "setting": "Pseudomonas aeruginosa [5]", "value": 86, "unit": "%"}, {"measurement": "Activity", "setting": "Caulobacter vibrioides", "value": 92, "unit": "%"}]}
{"molecule": "Nc1nc2c(ncn2Cc2cn(C[C@H]3O[C@@H](n4cnc5c(=O)[nH]c(N)nc54)[C@H](O)[C@@H]3O)nn2)c(=O)[nH]1", "values": [{"measurement": "Activity", "setting": "Pseudomonas aeruginosa [5]", "value": 77, "unit": "%"}, {"measurement": "Activity", "setting": "Caulobacter vibrioides", "value": 89, "unit": "%"}]}
{"molecule": "Nc1nc(Cl)c2ncn(CCCCn3cc(Cn4cnc5c(Cl)nc(N)nc54)nn3)c2n1", "values": [{"measurement": "Activity", "setting": "Pseudomonas aeruginosa [5]", "value": 128, "unit": "%"}, {"measurement": "Activity", "setting": "Caulobacter vibrioides", "value": 98, "unit": "%"}]}
{"molecule": "Nc1nc2c(ncn2[C@@H]2O[C@H](Cn3cc(COC[C@H]4O[C@@H](n5cnc6c(N)ncnc65)[C@H](O)[C@@H]4O)nn3)[C@@H](O)[C@H]2O)c(=O)[nH]1", "values": [{"measurement": "Activity", "setting": "Pseudomonas aeruginosa [5]", "value": 79, "unit": "%"}, {"measurement": "Activity", "setting": "Caulobacter vibrioides", "value": 97, "unit": "%"}]}
{"molecule": "Nc1nc2c(ncn2CCCCn2cc(Cn3cnc4c(=O)[nH]c(N)nc43)nn2)c(=O)[nH]1", "values": [{"measurement": "Activity", "setting": "Pseudomonas aeruginosa [5]", "value": 92, "unit": "%"}, {"measurement": "Activity", "setting": "Caulobacter vibrioides", "value": 87, "unit": "%"}]}
{"molecule": "Nc1nc2c(ncn2[C@@H]2O[C@H](COCc3cn(C[C@H]4O[C@@H](n5cnc6c(=O)[nH]c(N)nc65)[C@H](O)[C@@H]4O)nn3)[C@@H](O)[C@H]2O)c(=O)[nH]1", "values": [{"measurement": "Activity", "setting": "Pseudomonas aeruginosa [5]", "value": 88, "unit": "%"}, {"measurement": "Activity", "setting": "Caulobacter vibrioides", "value": 63, "unit": "%"}]}
{"molecule": "Nc1nc2c(ncn2CCn2cc(Cn3cnc4c(=O)[nH]c(N)nc43)nn2)c(=O)[nH]1", "values": [{"measurement": "Activity", "setting": "Pseudomonas aeruginosa [5]", "value": 77, "unit": "%"}, {"measurement": "Activity", "setting": "Caulobacter vibrioides", "value": 104, "unit": "%"}]}
{"molecule": "Nc1ncnc2c1ncn2[C@@H]1O[C@H](COCc2cn(C[C@H]3O[C@@H](n4cnc5c(N)ncnc54)[C@H](O)[C@@H]3O)nn2)[C@@H](O)[C@H]1O", "values": [{"measurement": "Activity", "setting": "Pseudomonas aeruginosa [5]", "value": 113, "unit": "%"}, {"measurement": "Activity", "setting": "Caulobacter vibrioides", "value": 105, "unit": "%"}]}
{"molecule": "Nc1nc(Cl)c2ncn(CCCn3cc(Cn4cnc5c(Cl)nc(N)nc54)nn3)c2n1", "values": [{"measurement": "inhibition", "setting": "Pseudomonas aeruginosa [1]", "value": "inactive"}, {"measurement": "IC50", "setting": "[3]", "value": 25.5, "unit": "µM"}, {"measurement": "Activity", "setting": "Pseudomonas aeruginosa [4]", "value": "inactive"}, {"measurement": "Activity", "setting": "Pseudomonas aeruginosa [5]", "value": 96, "unit": "%"}, {"measurement": "Activity", "setting": "Pseudomonas aeruginosa [7]", "value": "inactive"}, {"measurement": "inhibition", "setting": "Escherichia coli", "value": "inactive"}, {"measurement": "Activity", "setting": "Caulobacter vibrioides", "value": 32, "unit": "%"}]}
